# Key:
# [1] = Inhibitory concentration against Murine Lewis lung carcinoma (LLC) cell proliferation; assay type: functional, cell-based; settings: Mus musculus
# Procedure, shortened: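 Lewis lung carcinoma (LLTC) cells plated at 10³ per well and exposed to drug for 4 days. Growth was measured by sulforhodamine assay. IC50 is the concentration giving 50% of control cell number. Independent assays were run in duplicate, with a coefficient of variation of 12%.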
# [2] = Inhibitory concentration to reduce cell number to 50% of Murine P388 leukemia cell culture; assay type: functional, Mus musculus
# Procedure, shortened: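 Murine P388 leukemia cells seeded at 4.5 × 10³ per well and grown 3 days with drug. Growth was read by [³H]TdR uptake. IC50 is the drug concentration that reduces cell number to 50% of control cultures. Independent assays were run in duplicate, with a coefficient of variation of 12%.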
# [3] = Inhibitory concentration against Human Jurkat leukemia (JLC) cell proliferation; assay type: functional
# Procedure, shortened: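 Human Jurkat leukemia (JL_C) cells at 3.75 × 10³ per well, cultured 4 days with drug. Sulforhodamine read-out. IC50 is the concentration reducing cell number to 50% of untreated controls. Duplicate independent assays, coefficient of variation 6.3%.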
# [4] = Ratio of inhibitory concentration of Human Jurkat leukemia A (JLA) and Human Jurkat leukemia C (JLC); assay type: functional
# Procedure, shortened: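 Human Jurkat leukemia cells (JLC) and their amsacrine-resistant derivative (JLA) were seeded at 3.75 × 10³ cells/well and grown 4 days with drug. Growth was read by sulforhodamine assay. IC50 is the drug level cutting cell number to 50% of control cultures; the ratio is IC50(JLA)/IC50(JLC). Independent assays were run in duplicate; CVs were 9.3% (JLA) and 6.3% (JLC).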
# [5] = Ratio of inhibitory concentration of Human Jurkat leukemia D (JLD) and Human Jurkat leukemia C (JLC); assay type: functional
# Procedure, shortened: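 Parental Jurkat (JL_C) and its amsacrine-resistant (JL_A) and doxorubicin-resistant (JL_D) derivatives, each seeded at 3.75 × 10³ per well for 4 days of drug exposure. Sulforhodamine assay gave IC50 (50% of control cell number). The ratio is resistant-line IC50 over JL_C IC50. Duplicate assays; coefficients of variation 9.3% (JL_A) and 5.7% (JL_D).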
Compound,IC50 [1] [nM],IC50 [2] [nM],IC50 [3] [nM],IC50 ratio [4],IC50 ratio [5]
COc1cc([C@@H]2c3cc4c(cc3[C@@H](O[C@@H]3O[C@@H]5CO[C@@H](C)O[C@H]5[C@H](O)[C@H]3O)[C@H]3COC(=O)[C@H]23)OCO4)cc(OC)c1O [ETOPOSIDE],180,25,160,13,90
CN(C)CCNC(=O)c1cccc2cc3c(nc12)-c1ccccc1C3=O,91,130,180,1.2,0.9
COc1cc(NS(C)(=O)=O)ccc1Nc1c2ccccc2nc2ccccc12 [AMSACRINE],12,20,37,85,74
CN(C)CCNC(=O)c1cccc2cc3c(nc12)C(=O)c1ccccc1-3,150,85,370,0.9,0.9
CN(C)CCNC(=O)c1cc(Cl)cc2[nH]c3c4ccccc4nc-3nc12,360,15000,300,1.2,1.3
CN(C)CCNC(=O)c1cccc2cc3[nH]c4ccccc4c3nc12,290,370,450,1,1.1
CN(C)CCNC(=O)c1cccc2nc3c(nc12)oc1ccccc13,1700,2200,2600,1,1
CN(C)CCNC(=O)c1cc(Cl)cc2nc3c(nc12)oc1ccccc13,1400,6800,1500,1.2,> 1.3
CN(C)CCNC(=O)c1cccc2cc3oc4ccccc4c3nc12,210,170,430,1.2,1.2
CN(C)CCNC(=O)c1cccc2cc3ccccc3nc12,–,98,580,–,–
CN(C)CCNC(=O)c1cc(Cl)cc2nc3oc4ccccc4c3nc12,> 2000,5800,> 2000,–,–
CN(C)CCNC(=O)c1cccc2cc3sc4ccccc4c3nc12,66,46,170,1.5,1.6
CN(C)CCNC(=O)c1cccc2nc3c(nc12)-c1ccccc1C3=O,880,700,1100,1,1.1
CN(C)CCNC(=O)c1cccc2nc3c(nc12)-c1ccccc1C3,390,360,550,1,1
CC[C@@]1(O)C(=O)OCc2c1cc1n(c2=O)Cc2cc3ccccc3nc2-1 [CAMPTOTHECIN],33,–,5.6,2,1.4
COc1cccc2c1C(=O)c1c(O)c3c(c(O)c1C2=O)C[C@@](O)(C(=O)CO)C[C@@H]3O[C@H]1C[C@H](N)[C@H](O)[C@H](C)O1 [DOXORUBICIN],22,15,9.6,4.4,90
CN(C)CCNC(=O)c1cccc2cc3c(nc12)-c1ccccc1S3(=O)=O,430,1800,860,3.2,4.2
CN(C)CCNC(=O)c1cccc2nc3sc4ccccc4c3nc12,110,100,150,1.9,2.7
CN(C)CCNC(=O)c1cccc2[nH]c3c4ccccc4nc-3nc12,990,670,1400,0.9,1
CN(C)CCNC(=O)c1cccc2c(C(=O)NCCN(C)C)c3sc4ccccc4c3nc12,30,25,34,0.5,0.9
CN(C)CCNC(=O)c1cccc2cc3c(nc12)-c1ccccc1C3,190,88,320,1.8,1.9
CN(C)CCNC(=O)c1cc(Cl)cc2[nH]c3nc4ccccc4c-3nc12,700,1600,980,0.8,0.9

# Reference: ChEMBL document CHEMBL1130077, “Synthesis and antitumor properties of N-[2-(dimethylamino)ethyl]carboxamide derivatives of fused tetracyclic quinolines and quinoxalines: a new class of putative topoisomerase inhibitors” (J Med Chem, 1997)
